Bioassay records: PubChem BioAssay, Broad Institute
CFTR F508del cor – correctors of CFTR F508del function in bronchial epithelial cells; 350,000 compounds, 0.36% hits; CFBE cells, YFP halide quenching; stimulated with forskolin plus potentiator P3; % fluorescence drop versus neutral controls; activity (quench increase), % at 7.58 µM;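 active = mean added fluorescence quench of at least 8% versus neutral control, with both replicates also reaching 8%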;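 also: cells transiently co-express mutant CFTR-F508del with the halide-sensitive YFP; corrector assay measuring rescue of mutant channel to the surface after 24 h compound exposure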
rRNA inh HTS – selective bacterial rRNA inhibition in E. coli; E. coli WT GFP vs humanized-ribosome RFP mutants, fluorescence, 24 h; active compounds read low; DMSO median 0, no signal -100; GFP signal change (wild-type ribosome), % (no concentration beside the values); 350,000 compounds, 1.6% hits; AID 720706;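 active = significant combined selectivity score with lowered wild-type GFP, culture density cut under 30%, mutant RFP and density less affected; inactive = any of these conditions unmet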
Cneo AK release – causes C. neoformans cell lysis; 360,000 compounds, 0.2% hits; lysis activity, % at 15 µM; adenylate kinase release luminescence, 4 h; normalised: neutral wells 0, clomiphene wells 100;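 active = mean lysis activity across replicates of at least 80%, whatever share of replicates individually reach that level; inactive = mean lysis activity below 80%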
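Schedule: static 4 h at 37 °C with compound, 1 h detection; system: C. neoformans cells; benchmarks: Clomiphene as positive control; buffer or medium: fresh YPD medium; measure: luminescence rise reflecting yeast cell lysis; measured by: luminescent adenylate kinase detection reagent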
INS-1E GSIS act – primary screen for activators of insulin secretion dependent on glucose, INS-1E cells, GLuc reporter luminescence. INS-1E GLuc reporter insulin secretion, 2-3 h. activation, % at 16.6 µM. 370,000 compounds, 0.61% hits;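 active = lowest replicate activation of at least 40%, so every replicate reaches that level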;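 also: 0% = median of neutral control wells and 100% = median of IBMX positive control wells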
HIV Env fusion – blocks HIV Env-driven cell-cell fusion. HeLa-JRFL Env/CEM21 cell fusion, luciferase. inhibition, % at 12.3 µM. 360,000 compounds, 1.1% hits. AID 651610;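 active = mean replicate inhibition score of at least 50 and every replicate individually at or above 50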;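 also: 0% = plate neutral controls and 100% = maraviroc near 300 nM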
miR-122 sensor – inhibitors of miR-122 in Huh7 cells; 340,000 compounds, 0.3% hits; activation (reporter increase), % at 12.5 µM; Huh7 miR-122 Renilla luciferase sensor, 48 h; neutral wells = 0, positive control = 100; AID 602342;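 active = mean replicate activation score at least 90 and every replicate individually at or above 90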;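 also: higher luciferase means less miR-122 activity so hits act as miR-122 inhibitors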
* hit, by the source's call; [ ] = remark or other dose. Rows were chosen to be rich in hits. Some 3.1% of all compounds tested hit in one or more screens of this group.

For Cc1ccc(S(=O)(=O)N(C)C[C@H]2Oc3ccc(NS(=O)(=O)c4cccs4)cc3CC(=O)N([C@H](C)CO)C[C@@H]2C)cc1 the results were CFTR F508del cor -0.4, rRNA inh HTS -2.9, Cneo AK release 3.4, INS-1E GSIS act -2.6, HIV Env fusion 4.2[16.7 µM] and miR-122 sensor 6.6[16.7 µM].
For C[C@@H]1CN([C@H](C)CO)C(=O)CCCn2cc(nn2)CO[C@@H]1CN(C)S(=O)(=O)c1ccc(Cl)cc1 the results were CFTR F508del cor -1.7, rRNA inh HTS -1.2, Cneo AK release 4.7, INS-1E GSIS act 0.0, HIV Env fusion 12.3[16.7 µM] and miR-122 sensor 2.2[16.7 µM].
Screening O=C(COc1ccccc1)Nc1sc2c(c1C(=O)NCc1cccnc1)CCCC2 returned INS-1E GSIS act 92.3*.
`O=C(c1cccnc1)N1CCCCN2[C@H](C1)[C@H](c1ccc(C#Cc3ccccc3)cc1)[C@@H]2CO` gave CFTR F508del cor -1.3, Cneo AK release -1.7 and miR-122 sensor 1.6[16.7 µM].
Screening O=C(c1ccccc1)c1c(O)nc(-c2ccccc2)n(-c2ccccc2)c1=O returned CFTR F508del cor 1.0, rRNA inh HTS -24.9*, Cneo AK release 1.9 and INS-1E GSIS act -9.8.
For COc1cccc(C(=O)Nc2ccc3c(c2)C(=O)N(C)C[C@H](OC)[C@@H](C)CN[C@H](C)CO3)c1 the results were CFTR F508del cor 3.0, rRNA inh HTS 1.8, Cneo AK release -0.2, INS-1E GSIS act 1.6 and HIV Env fusion 11.4[16.7 µM].
O=C(NNC(=O)c1cccc(S(=O)(=O)N2CCc3ccccc32)c1)c1ccccc1 was read as CFTR F508del cor 0.3, rRNA inh HTS -25.5*, INS-1E GSIS act -29.7 and HIV Env fusion 4.3.
For C[C@H](CO)N1C[C@H](C)[C@@H](CN(C)CC2CCCCC2)Oc2ccc(NC(=O)Nc3ccccc3)cc2C1=O the results were CFTR F508del cor 2.1, rRNA inh HTS 3.1, Cneo AK release 3.8, INS-1E GSIS act 8.5 and miR-122 sensor 0.4[16.7 µM].
`Cc1cccc(NS(=O)(=O)c2cc3c4c(c2)C(C)C(=O)N4CCC3)c1` (stereo not given) gave CFTR F508del cor -1.0, rRNA inh HTS -0.8, Cneo AK release -0.5, HIV Env fusion 2.9 and miR-122 sensor 109.9*.
Screening O=C(c1cccnc1)N1C[C@H]2[C@@H](c3ccccc31)[C@@H](CO)N2C(=O)Nc1ccc(F)cc1 returned CFTR F508del cor 2.1, rRNA inh HTS 3.0, Cneo AK release 117.6*, INS-1E GSIS act -0.9 and miR-122 sensor 30.0[16.7 µM].
`O=C(C[C@H]1CC[C@@H](NC(=O)Nc2ccccc2F)[C@@H](CO)O1)NCc1ccc(-c2ccccc2)cc1` gave CFTR F508del cor -2.5, rRNA inh HTS -44.5 and INS-1E GSIS act -30.0.
Screening C[C@@H]1CN([C@H](C)CO)C(=O)Cc2cc(N(C)C)ccc2O[C@@H]1CN(C)S(=O)(=O)c1ccccc1 returned CFTR F508del cor 0.8, rRNA inh HTS 1.8, Cneo AK release -6.5, INS-1E GSIS act 27.0, HIV Env fusion -3.8[16.7 µM] and miR-122 sensor 0.1[16.7 µM].
CC(C)NC[C@@H]1[C@@H](c2ccc(C3=CCCCC3)cc2)[C@H](CO)N1C(=O)NC(C)C was read as CFTR F508del cor 0.4, rRNA inh HTS -2.7, Cneo AK release 4.1, INS-1E GSIS act -11.6 and miR-122 sensor -12.5[16.7 µM].
Screening COCc1cn(CC[C@@H]2CC[C@H](NC(=O)c3ccncc3)[C@@H](CO)O2)nn1 returned CFTR F508del cor -0.4, rRNA inh HTS 2.0, Cneo AK release -1.4, INS-1E GSIS act 3.7 and HIV Env fusion -16.8[16.7 µM].
Screening Cc1ccccc1N1CCN(C(=O)c2ccc(Oc3ccc(C(F)(F)F)cn3)cc2)CC1 returned Cneo AK release 9.6, INS-1E GSIS act -14.0, HIV Env fusion 68.4* and miR-122 sensor -1.8.
For CCNC(=O)Nc1ccc2c(c1)C(=O)N(C)[C@H]1CC[C@H](CC(=O)N[C@H](C)c3ccccc3)O[C@H]1CO2 the results were rRNA inh HTS 0.8, Cneo AK release 2.7, INS-1E GSIS act -5.4 and HIV Env fusion -2.0[16.7 µM].
CCc1ccc(Nc2cnn(C34CC5CC(CC(CC(=O)O)(C5)C3)C4)c(=O)c2Cl)cc1 was read as CFTR F508del cor -1.6, rRNA inh HTS -27.2*, Cneo AK release 2.9, INS-1E GSIS act -5.5, HIV Env fusion 10.0 and miR-122 sensor -0.3.
For CCOc1cc(/C=N/NC(=O)CSc2cccc3cccnc23)ccc1O the results were CFTR F508del cor 3.4, rRNA inh HTS -10.2, INS-1E GSIS act 66.1* and HIV Env fusion -0.9.
Cn1c(=O)n(Cc2ccccc2Br)c2ccccc21 was read as CFTR F508del cor 1.6, rRNA inh HTS -23.0, Cneo AK release 0.6, INS-1E GSIS act 50.3* and HIV Env fusion -15.3.
Screening COc1cccc(NS(=O)(=O)c2cc(C)sc2C)c1 returned Cneo AK release -1.8 and miR-122 sensor 121.4*.
`COc1ccc2c3c(n(C)c2c1)[C@H](CO)N(C(=O)Nc1ccc(F)cc1)CC31CCN(Cc2cccc(F)c2)CC1` gave CFTR F508del cor 4.2, rRNA inh HTS -9.8, INS-1E GSIS act -13.3 and HIV Env fusion 47.2[16.7 µM].
Screening C[C@@H]1CN([C@@H](C)CO)C(=O)c2cc(NC(=O)c3ccccc3)ccc2O[C@@H](C)CCCCO[C@H]1CN(C)C(=O)Nc1cccc2ccccc12 returned CFTR F508del cor 2.0, rRNA inh HTS 7.3, Cneo AK release -0.4, INS-1E GSIS act 15.9, HIV Env fusion 59.8*[16.7 µM] and miR-122 sensor 11.8[16.7 µM].
For O=C(COc1ccccc1Br)c1ccc(O)cc1O the results were CFTR F508del cor -1.8, rRNA inh HTS -42.4*, Cneo AK release 7.0, INS-1E GSIS act -12.3 and miR-122 sensor 1.2.
For CO[C@@H]1CN(C)C(=O)c2cc(NC(=O)Nc3ccc(Cl)cc3)ccc2OC[C@H](C)N(C)C[C@H]1C the results were CFTR F508del cor -0.2, rRNA inh HTS -4.5, INS-1E GSIS act -13.6 and HIV Env fusion 59.9*[16.7 µM].
Screening Cc1noc(C)c1S(=O)(=O)Nc1cccc2c1O[C@@H](CN(C)Cc1ccc(C(F)(F)F)cc1)[C@@H](C)CN([C@H](C)CO)C2=O returned CFTR F508del cor -1.4, rRNA inh HTS 4.2, Cneo AK release 4.9, INS-1E GSIS act -15.0, HIV Env fusion 16.8[16.7 µM] and miR-122 sensor 5.1[16.7 µM].
